Published values of several laboratories.
Each line is one published result; the experiments were not run side by side.
Target: Phosphatidylinositol 3-kinase C2 domain-containing subunit gamma (PIK3C2G, Homo sapiens, UniProt O75747)
Residues used in one study (O75747 1-1486): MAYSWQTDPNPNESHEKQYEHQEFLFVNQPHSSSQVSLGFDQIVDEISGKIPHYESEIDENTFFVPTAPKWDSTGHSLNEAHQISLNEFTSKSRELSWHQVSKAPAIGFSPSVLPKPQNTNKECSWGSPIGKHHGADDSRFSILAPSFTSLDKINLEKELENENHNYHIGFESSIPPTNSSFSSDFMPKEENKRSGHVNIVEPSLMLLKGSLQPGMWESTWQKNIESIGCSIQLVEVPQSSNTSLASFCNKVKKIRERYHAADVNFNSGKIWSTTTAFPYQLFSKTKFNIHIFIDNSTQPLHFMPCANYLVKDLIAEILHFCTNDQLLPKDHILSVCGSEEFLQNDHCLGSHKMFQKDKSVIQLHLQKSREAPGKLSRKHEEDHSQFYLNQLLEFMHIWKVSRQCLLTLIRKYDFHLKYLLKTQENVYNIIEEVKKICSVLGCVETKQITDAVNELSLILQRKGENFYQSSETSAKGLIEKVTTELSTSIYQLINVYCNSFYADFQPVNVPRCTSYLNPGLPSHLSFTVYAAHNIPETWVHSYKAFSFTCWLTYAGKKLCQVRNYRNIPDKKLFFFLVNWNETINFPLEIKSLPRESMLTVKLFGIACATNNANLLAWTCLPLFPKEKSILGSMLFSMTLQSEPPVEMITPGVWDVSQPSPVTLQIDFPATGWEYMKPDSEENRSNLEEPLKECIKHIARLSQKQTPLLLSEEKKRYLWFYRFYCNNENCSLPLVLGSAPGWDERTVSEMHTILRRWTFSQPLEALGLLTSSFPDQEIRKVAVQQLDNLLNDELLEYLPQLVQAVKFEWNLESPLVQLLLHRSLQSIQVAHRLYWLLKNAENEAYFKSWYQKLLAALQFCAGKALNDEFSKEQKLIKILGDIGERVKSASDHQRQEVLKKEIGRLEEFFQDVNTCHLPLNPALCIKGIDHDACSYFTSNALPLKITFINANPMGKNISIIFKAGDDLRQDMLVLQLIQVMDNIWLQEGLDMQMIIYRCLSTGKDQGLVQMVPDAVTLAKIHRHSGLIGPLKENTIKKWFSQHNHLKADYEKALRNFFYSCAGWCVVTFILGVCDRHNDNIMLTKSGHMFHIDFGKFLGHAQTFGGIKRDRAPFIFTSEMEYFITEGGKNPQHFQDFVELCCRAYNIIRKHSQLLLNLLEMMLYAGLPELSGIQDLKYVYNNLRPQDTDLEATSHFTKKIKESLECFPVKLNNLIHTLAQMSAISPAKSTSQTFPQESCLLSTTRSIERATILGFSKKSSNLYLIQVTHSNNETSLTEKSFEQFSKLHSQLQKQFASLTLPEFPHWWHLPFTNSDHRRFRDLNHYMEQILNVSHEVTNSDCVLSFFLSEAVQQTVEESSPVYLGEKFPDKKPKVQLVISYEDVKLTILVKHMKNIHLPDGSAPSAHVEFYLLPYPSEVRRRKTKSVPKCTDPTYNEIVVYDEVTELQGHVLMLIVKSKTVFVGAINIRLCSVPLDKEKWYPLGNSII

| Structure (SMILES) | test | conditions | remaining binding [%] |
| --- | --- | --- | --- |
| O=C(NCC1CCOCC1)c1n[nH]cc1NC(=O)c1c(F)cccc1F | binding, competition with immobilised ligand | 1 µM | 100 |
| CN(C)c1nccc(-c2cnn3ncccc23)n1 | binding | 1 µM | 100 |
| CC1=C(C#N)C(c2ccc3c(c2)c(NC(=O)c2ccccc2C)nn3C)C(C#N)=C(C)N1 | cell-free assay, competition with immobilised ligand | 1 µM | 61 |
| COc1cnc(Nc2cccc(S(N)(=O)=O)c2)nc1N1CCN(c2ccccc2)CC1 | binding, competition with immobilised ligand | 1 µM | 79 |
| Cc1cnc(Nc2ccc(C(=O)N3CCC(N4CCCC4)CC3)cc2)nc1-c1cc2ccccc2s1 | binding, competition with immobilised ligand | 1 µM | 90 |
| N[C@@H]1CCN(c2nccc(-c3cnn4ncccc34)n2)C1 | binding | 1 µM | 100 |
| CN(C)C(=O)Cn1cc(-c2nc([C@@](C)(c3ccc(-c4cnc(N)nc4)cc3)C3CC3)no2)cn1 | cell-free assay, competition with immobilised ligand | 1 µM | 66 |
| COc1cnc(Nc2cccc(S(N)(=O)=O)c2)nc1N1CCN(c2ccccc2)C(=O)C1 | binding, competition with immobilised ligand | 1 µM | 54 |
| COc1ccc2c(O[C@@H]3C[C@H]4C(=O)N[C@]5(C(=O)O)CC5/C=C\CCCCC[C@H](NC(=O)OC5CCCC5)C(=O)N4C3)cc(-c3csc(NC(=O)C(C)C)n3)nc2c1C (some centres unmarked) | cell-free assay, competition with immobilised ligand | 1 µM | 86 |
| O=C(c1ccc(Nc2ncc(Cl)c(-c3ccc(Cl)s3)n2)cc1)N1CCC(N2CCCC2)CC1 | binding, competition with immobilised ligand | 1 µM | 100 |
| Nc1ncc2c(n1)-c1c([nH]c3ccc(C#CC4CC4)cc13)CCCC2 | binding, competition with immobilised ligand | 1 µM | 92 |
| CC(=O)N1CCC(c2ccc(C(=O)NC3=NCCN3)cc2C(F)(F)F)CC1 | cell-free assay, competition with immobilised ligand | 1 µM | 85 |
| c1cncc(-c2cccc(Nc3nccc(NC4CCCCC4)n3)c2)c1 | binding, competition with immobilised ligand | 10 µM | 51 |
| CN(CCCC(F)(F)F)c1nccc(-c2cnn3ncccc23)n1 | binding | 1 µM | 100 |
| CCCOc1ccc([C@@H]2[C@@H](C(=O)O)[C@H](c3ccc4c(c3)OCO4)CN2CC(=O)Nc2c(CC)cccc2CC)cc1 | cell-free assay, competition with immobilised ligand | 1 µM | 78 |
| C[C@H]1CCN(c2nccc(-c3cnn4ncccc34)n2)C1 | binding | 1 µM | 79 |
| C=CC(=O)N1CCC(C(=O)NCC(=O)N2CCN(c3nc(-c4cnc(N)nc4C(F)F)nc(N4CCOCC4)n3)CC2)CC1 | binding, competition with immobilised ligand | 1 µM | 16 |
| O=C(c1ccc(Nc2nccc(-c3cc4ccccc4s3)n2)cc1)N1CCC(N2CCCC2)CC1 | binding, competition with immobilised ligand | 1 µM | 100 |
| O=C(NCc1ncc(C(F)(F)F)cc1Cl)c1ccc2c(c1)C1(CCS(=O)(=O)CC1)[C@@H](C1CC1)N2S(=O)(=O)c1ccc(F)cc1 | cell-free assay, competition with immobilised ligand | 1 µM | 75 |
| COc1ccnn2ncc(-c3ccnc(N(C)C)n3)c12 | binding | 1 µM | 93 |
